Measured values as given in ChEMBL document CHEMBL1122032, “Dopaminergic activity of substituted 6-chloro-1-phenyl-2,3,4,5-tetrahydro-1H-3-benzazepines” (J Med Chem, 1982).
Calls of active or inactive are those of the source. The rule behind the calls is not given here.

Tests used:
Canis familiaris [1] = species: Canis familiaris; experiment: Renal blood flow was measured in dogs; Highly significant activity; type: functional, organism-based; conditions: Canis lupus familiaris; Kidney
Canis familiaris [2] = species: Canis familiaris; experiment: Renal vascular resistance was calculated as the ratio of the mean arterial blood pressure / mean renal blood flow; I=Inactive; type: functional, organism-based; conditions: Canis lupus familiaris
Canis familiaris [3] = experiment: Compound was evaluated for determining renal vascular resistance(iv) in dogs; type: functional, Canis lupus familiaris
Method in brief: (§1)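 Secondary renal screen in anesthetized dogs: cumulative dose-response by infusing drug at progressively increasing rates, 5 min per dose level. RVR ED15 is the average minimum cumulative dose lowering RVR by 15%; maximum effect is the average maximum % fall in RVR. Selectivity ratios are separations between RVR ED15 and doses giving 30% change in iliac vascular resistance, 20% in MABP, 20% in HR.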

Canis familiaris [4] = species: Canis familiaris; experiment: Compound was evaluated for average maximum percent decrease in renal vascular resistance in dogs; type: functional, Canis lupus familiaris; method in brief: as §1
Rattus norvegicus [5] = species: Rattus norvegicus; experiment: Adenylase cyclase activity in rat striatal membranes at the concentration of 10e-5; type: functional; conditions: Striatum, Membrane
Rattus norvegicus [6] = species: Rattus norvegicus; experiment: Adenylase cyclase activity in rat striatal membranes at the concentration of 10e-6; type: functional; conditions: Striatum, Membrane
Rattus norvegicus [7] = experiment: Central dopaminergic activity against contralateral rotation(1000) in lesioned rats at the dose of 10 mg/kg (p.o.) in 2 h; type: functional; conditions: route oral
Method in brief: (§2)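 Oral dosing in rats with substantia nigra lesions, scoring contralateral rotations. RD1000 is the minimum dose producing 1000 turns in 2 h.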

Rattus norvegicus [8] = experiment: Central dopaminergic activity for minimum concentration which produced 500 rotations(ip) in 2 h; type: functional
Method in brief: (§3)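 Rats with substantia nigra lesions scored for contralateral rotation after intraperitoneal dosing (routine), oral dosing for selected compounds, or intracaudal administration for intrinsic activity. RD500 and RD1000 are the minimum doses giving 500 and 1000 turns, respectively, in 2 h.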

[9] = Selectivity ratio of compound as ED15 relative to heart rate(HR) ED20; type: functional; method in brief: as §1
[10] = Selectivity ratio of compound as ratio of ED15 relative to mean arterial blood pressure(MABP) ED20; type: functional; method in brief: as §1
[11] = Selectivity ratio of Compound as ratio of ED15 relative to iliac vascular resistance(IVR) ED30; type: functional; method in brief: as §1
Canis familiaris [12] = species: Canis familiaris; experiment: Renal vascular resistance was calculated as the ratio of the mean arterial blood pressure / mean renal blood flow; Highly significant activity; type: functional, organism-based; conditions: Canis lupus familiaris
Rattus norvegicus [13] = species: Rattus norvegicus; experiment: Adenylase cyclase activity in rat striatal membranes at the concentration of 10e-7; type: functional; conditions: Striatum, Membrane
Rattus norvegicus [14] = experiment: Central dopaminergic activity against contralateral rotation(1000) in lesioned rats(po) in 2 h; type: functional; method in brief: as §2
Canis familiaris [15] = species: Canis familiaris; experiment: Renal blood flow was measured in dogs; I=Inactive; type: functional, organism-based; conditions: Canis lupus familiaris; Kidney
Rattus norvegicus [16] = experiment: Central dopaminergic activity for minimum concentration which produced 500 rotations at the dose of 2.0 mg/kg (i.p.) in 2 h; type: functional; conditions: route intraperitoneal; method in brief: as §3
Rattus norvegicus [17] = experiment: Central dopaminergic activity against contralateral rotation(1000) in lesioned rats at the dose of 6.0 mg/kg (p.o.) in 2 h; type: functional; conditions: route oral; method in brief: as §2
Canis familiaris [18] = species: Canis familiaris; experiment: Renal blood flow was measured in dogs; Significant activity; type: functional, organism-based; conditions: Canis lupus familiaris; Kidney
Rattus norvegicus [19] = experiment: Central dopaminergic activity for minimum concentration which produced 500 rotations(ip); type: functional; method in brief: as §3
Rattus norvegicus [20] = experiment: Central dopaminergic activity against contralateral rotation(1000) in lesioned rats at the dose of 6 mg/kg (p.o.) in 2 h; I=Inactive
Rattus norvegicus [21] = experiment: Central dopaminergic activity against contralateral rotation(1000) in lesioned rats(po) in 2 hr at 10 mg/kg; I=Inactive; type: functional, organism-based; parameters: dose 10 mg/kg; method in brief: as §2
Rattus norvegicus [22] = species: Rattus norvegicus; experiment: Central dopaminergic activity against contralateral rotation(500) in lesioned rats; type: functional; method in brief: as §3
Rattus norvegicus [23] = experiment: Central dopaminergic activity for minimum concentration which produced 500 rotations at the dose of 10 mg/kg (i.p.) in 2 h; I=Inactive; type: functional, organism-based; parameters: dose 10 mg/kg; method in brief: as §3
Canis familiaris [24] = species: Canis familiaris; experiment: Renal vascular resistance was calculated as the ratio of the mean arterial blood pressure / mean renal blood flow; Significant activity; type: functional, organism-based; conditions: Canis lupus familiaris
Rattus norvegicus [25] = species: Rattus norvegicus; experiment: Adenylase cyclase activity in rat striatal membranes; type: functional, organism-based, Membrane; conditions: Striatum
Rattus norvegicus [26] = experiment: Central dopaminergic activity for minimum concentration which produced 500 rotations at the dose of 2.0 mg/kg (i.p.) in 2 h; I=Inactive; type: functional, organism-based; parameters: dose 2 mg/kg; method in brief: as §3
Rattus norvegicus [27] = experiment: Central dopaminergic activity against contralateral rotation(1000) in lesioned rats at the dose of 5.8(po) in 2 h; I=Inactive; type: functional, organism-based; method in brief: as §2
Rattus norvegicus [28] = species: Rattus norvegicus; experiment: Central dopaminergic activity against contralateral rotation(500) in lesioned rats(ic) in 2 h; type: functional; method in brief: as §3
Rattus norvegicus [29] = species: Rattus norvegicus; experiment: Central dopaminergic activity against contralateral rotation(500) in lesioned rats(ic); type: functional; method in brief: as §3
Rattus norvegicus [30] = experiment: Central dopaminergic activity for minimum concentration which produced 500 rotations at the dose of 2 mg/kg (i.p.) in 2 h; I=Inactive; type: functional, organism-based; parameters: dose 2 mg/kg; method in brief: as §3

Br.C=CCN1CCc2c(cc(O)c(O)c2Cl)C(c2cccc(Cl)c2)C1 (configuration not stated)
RBF (Canis familiaris [1]): Highly significant activity | RVR (Canis familiaris [2]): inactive | RVR ED15 (Canis familiaris [3]): 0.022 mg/kg | Decrease RVR (Canis familiaris [4]): 38% | DA response (Rattus norvegicus [5]): 83% | DA response (Rattus norvegicus [6]): 92% | RD1000 (Rattus norvegicus [7]): 1160 turns/2 h | RD500 (Rattus norvegicus [8]): 0.11 mg/kg | Ratio [9]: >6072 | Ratio [10]: >6072 | Ratio [11]: > 6070

Br.C=CCN1CCc2c(cc(O)c(O)c2Cl)C(c2cccc(C)c2)C1 (configuration not stated)
RBF (Canis familiaris [1]): Highly significant activity | RVR (Canis familiaris [12]): Significant activity | DA response (Rattus norvegicus [5]): 96% | DA response (Rattus norvegicus [13]): 86% | RD1000 (Rattus norvegicus [14]): 3 mg/kg | RD500 (Rattus norvegicus [8]): 0.04 mg/kg

Br.CN1CCc2c(cc(O)c(O)c2Cl)C(c2cccc(C(F)(F)F)c2)C1 (configuration not stated)
RBF (Canis familiaris [15]): inactive | RVR (Canis familiaris [2]): inactive | RD500 (Rattus norvegicus [16]): 594 turns/2 h | RD1000 (Rattus norvegicus [17]): 296 turns/2 h

Br.Oc1cc2c(c(Cl)c1O)CCNCC2c1cccc(Cl)c1 (configuration not stated)
RBF (Canis familiaris [1]): Highly significant activity | RVR (Canis familiaris [2]): inactive | DA response (Rattus norvegicus [5]): 90% | DA response (Rattus norvegicus [6]): 82% | RD1000 (Rattus norvegicus [7]): 602 turns/2 h | RD500 (Rattus norvegicus [8]): 0.3 mg/kg

Cl.Oc1cc2c(c(Cl)c1O)CCN(Cc1ccc(C(F)(F)F)cc1)CC2c1ccccc1 (configuration not stated)
RBF (Canis familiaris [18]): Significant activity | RVR (Canis familiaris [2]): inactive | RD500 (Rattus norvegicus [19]): 455 turns/2 h

Oc1cc2c(c(Cl)c1O)CCN(Cc1ccco1)CC2c1cccc(Cl)c1 (configuration not stated)
RBF (Canis familiaris [18]): Significant activity | RVR (Canis familiaris [2]): inactive | RD1000 (Rattus norvegicus [20]): inactive

C=CCN1CCc2c(cc(OC(C)=O)c(OC(C)=O)c2Cl)C(c2ccccc2)C1.Cl (configuration not stated)
RD1000 (Rattus norvegicus [21]): inactive | RD500 (Rattus norvegicus [8]): 0.03 mg/kg

CS(=O)(=O)O.Oc1ccc(C2CNCCc3c2cc(O)c(O)c3Cl)cc1 (configuration not stated) [FENOLDOPAM MESYLATE]
RBF (Canis familiaris [1]): Highly significant activity | RVR (Canis familiaris [12]): Significant activity | RVR ED15 (Canis familiaris [3]): 0.0003 mg/kg | Decrease RVR (Canis familiaris [4]): 59% | RD500 (Rattus norvegicus [22]): 0.5 ug rat-1 | RD500 (Rattus norvegicus [23]): inactive | Ratio [9]: >6072 | Ratio [10]: >6072 | Ratio [11]: > 6070

Br.Oc1cccc(C2CNCCc3c2cc(O)c(O)c3Cl)c1 (configuration not stated)
RBF (Canis familiaris [18]): Significant activity | RVR (Canis familiaris [24]): Significant activity | RVR ED15 (Canis familiaris [3]): 0.00035 mg/kg | Decrease RVR (Canis familiaris [4]): 49% | EC50 (Rattus norvegicus [25]): 45 nM | RD500 (Rattus norvegicus [23]): inactive | Ratio [9]: 1029 | Ratio [10]: >6072 | Ratio [11]: 34

Cc1cccc(C2CN(Cc3ccco3)CCc3c2cc(O)c(O)c3Cl)c1 (configuration not stated)
RBF (Canis familiaris [15]): inactive | RVR (Canis familiaris [2]): inactive | RD500 (Rattus norvegicus [26]): inactive

Br.Oc1cc2c(c(Cl)c1O)CCNCC2c1cccc(C(F)(F)F)c1 (configuration not stated)
RBF (Canis familiaris [1]): Highly significant activity | RVR (Canis familiaris [12]): Significant activity | RVR ED15 (Canis familiaris [3]): 0.008 mg/kg | Decrease RVR (Canis familiaris [4]): 44% | DA response (Rattus norvegicus [5]): 64% | DA response (Rattus norvegicus [6]): 59% | RD1000 (Rattus norvegicus [27]): inactive | RD500 (Rattus norvegicus [8]): 0.71 mg/kg | Ratio [9]: 75 | Ratio [10]: >6072 | Ratio [11]: 10

Br.Oc1cc2c(c(Cl)c1O)CCNCC2c1ccccc1 (configuration not stated)
RBF (Canis familiaris [1]): Active | RVR (Canis familiaris [12]): Active | RVR ED15 (Canis familiaris [3]): 0.0035 mg/kg | Decrease RVR (Canis familiaris [4]): 39% | RD500 (Rattus norvegicus [28]): 0.22 ug rat-1 | RD1000 (Rattus norvegicus [14]): 4.04 mg/kg | RD500 (Rattus norvegicus [8]): 0.03 mg/kg

CN1CCc2c(cc(O)c(O)c2Cl)C(c2ccccc2)C1.Cl (configuration not stated)
RBF (Canis familiaris [18]): Significant activity | RVR (Canis familiaris [12]): Significant activity | EC50 (Rattus norvegicus [25]): 600 nM | RD500 (Rattus norvegicus [29]): 0.32 ug rat-1 | RD500 (Rattus norvegicus [8]): 0.03 mg/kg

CCCN1CCc2c(cc(O)c(O)c2Cl)C(c2ccccc2)C1 (configuration not stated)
RBF (Canis familiaris [18]): Significant activity | RVR (Canis familiaris [2]): inactive | RD500 (Rattus norvegicus [30]): inactive
